Test results from the array DNA melting data of Ke et al. (doi:10.1101/2024.01.08.574731).

What was measured:
[1] = melting temperature; fluorescence melt of hairpins on a sequencing array, two-state fit, raised by 9.35 °C to match UV melts; details: sodium 0.088 M
In short: (§1)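 Library hairpins on a sequenced MiSeq flow cell carried annealed Cy3 and quencher oligos, and their Cy3 fluorescence was imaged in 50 mM Na-HEPES pH 8.0 with 25 mM NaCl, in 2.5 °C steps up to 60 °C. Signals were normalised to Cy3 before quenching and to control constructs. Melting temperature and folding enthalpy were obtained from bootstrapped two-state fits, combined by inverse-variance weighting across four replicates, and the fitted temperatures were then raised by 9.35 °C to match UV melts.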

[2] = folding enthalpy; higher = less favourable; fluorescence melt of hairpins on a sequencing array, two-state fit; details: sodium 0.088 M
In short: as §1

Row | Sequence | Tm [1] [°C] | folding enthalpy [2] [kcal/mol]
1 | TTCCGGAAACGGAA (((((....))))) | 48.7 | -18.6
2 | TTCGAGAAATCGAA (((((....))))) | 37.9 | -12.4
3 | TTGCTGAAAAGCAA (((((....))))) | 49.2 | -16.2
4 | TTGTTGAAAAACAA (((((....))))) | 30.7 | -11.4
5 | TTTCGGAAACGAAA (((((....))))) | 40.6 | -18.3
6 | TTTGCGAAAGCAAA (((((....))))) | 54.3 | -17.4
7 | TTTTGGAAACAAAA (((((....))))) | 27.4 | -9.86
